Publication PMC7240809 (ACS Omega, 2020)

Assays:
[1] = In vivo stability, radio-HPLC of mouse urine; set-up: species or system mice; settings: 1 h p.i., intravenous
In short: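 Mice under 2% isoflurane received approximately 4–6 MBq 68Ga-labeled test peptide intravenously and recovered freely. At 1 h p.i. they were euthanized by CO2, and urine was collected. Urine was analyzed for metabolites by reversed-phase C18 HPLC in 21% acetonitrile with 0.1% TFA to give percent intact peptide. Three or four independent experiments were run.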

[2] = system: B16–F10 cells; assay: Internalization assay; assay type: cell-based, Mus musculus; settings: 2 h, 37 °C
In short: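 B16–F10 mouse melanoma cells were grown in DMEM with 10% FBS and penicillin/streptomycin, then seeded overnight on poly-D-lysine plates. They were incubated with 68Ga-labeled test peptide at 37 °C with mild agitation for 30, 60, 90 or 120 min, then washed with PBS. Cells were trypsinized for the internalized fraction, and both fractions were gamma-counted in triplicate or quadruplicate.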

[3] = Biodistribution in C57BL/6J mice bearing B16–F10 melanoma; assay type: in vivo; settings: C57BL/6J, mouse, total radioactivity; for tissue uptake at 1 h / tissue uptake at 2 h: intravenous; for tissue to tissue ratio at 1 h / tissue to tissue ratio at 2 h: iv
In short: (§1)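 Male C57BL/6J mice (8–12 weeks) were inoculated subcutaneously on the right dorsal flank with 1 × 10^6 B16–F10 cells and used at 6–8 mm tumor diameter. They received 1–2 MBq 68Ga-labeled test peptide by tail vein under anesthesia, with or without co-injected 0.5 mg BMS 470539. At 1 or 2 h p.i., blood and organs were weighed and gamma-counted. Uptake is %ID/g (mean ± SD); blocked vs unblocked compared by two-way ANOVA with Holm–Sidak.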

[4] = system: B16–F10 melanoma; assay: as above; assay type: in vivo
In short: as §1

[5] = target: melanocortin 1 receptor (MC1R); settings: read-out: binding affinity (Ki) to MC1R; cited from earlier work
[6] = target: MC3R; settings: read-out: binding affinity to MC3R; cited from earlier work
[7] = target: MC5R; settings: read-out: binding affinity to MC5R; cited from earlier work
[8] = target: MC4R; settings: read-out: binding affinity to MC4R; cited from earlier work
[9] = target: MC5R (Homo sapiens) (UniProt P33032); settings: cited from earlier work
[10] = target: MC3R (Homo sapiens) (UniProt P41968); settings: cited from earlier work
[11] = target: MC4R (Homo sapiens) (UniProt P32245); settings: cited from earlier work
[12] = target: MC1R (Homo sapiens) (UniProt Q01726); settings: cited from earlier work
Sequence of UniProt Q01726 (Q01726 whole entry): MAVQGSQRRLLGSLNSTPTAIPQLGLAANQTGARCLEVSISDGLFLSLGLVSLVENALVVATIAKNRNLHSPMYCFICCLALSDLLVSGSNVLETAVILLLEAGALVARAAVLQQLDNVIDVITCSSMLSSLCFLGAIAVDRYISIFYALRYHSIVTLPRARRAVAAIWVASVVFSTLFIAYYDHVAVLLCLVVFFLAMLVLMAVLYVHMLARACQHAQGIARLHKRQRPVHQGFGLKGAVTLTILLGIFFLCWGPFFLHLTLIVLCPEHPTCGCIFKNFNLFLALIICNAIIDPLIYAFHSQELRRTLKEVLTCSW

Sequence of UniProt P41968 (P41968 whole entry): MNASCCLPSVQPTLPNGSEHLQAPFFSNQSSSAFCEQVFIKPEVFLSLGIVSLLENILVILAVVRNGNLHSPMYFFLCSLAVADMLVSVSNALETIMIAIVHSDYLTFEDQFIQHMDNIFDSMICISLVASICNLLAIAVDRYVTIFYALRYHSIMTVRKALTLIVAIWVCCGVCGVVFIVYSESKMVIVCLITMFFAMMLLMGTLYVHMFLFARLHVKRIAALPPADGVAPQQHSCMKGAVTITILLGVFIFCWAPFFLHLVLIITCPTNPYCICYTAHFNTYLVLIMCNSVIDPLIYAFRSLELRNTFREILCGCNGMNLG
Sequence of UniProt P32245 (P32245 whole entry): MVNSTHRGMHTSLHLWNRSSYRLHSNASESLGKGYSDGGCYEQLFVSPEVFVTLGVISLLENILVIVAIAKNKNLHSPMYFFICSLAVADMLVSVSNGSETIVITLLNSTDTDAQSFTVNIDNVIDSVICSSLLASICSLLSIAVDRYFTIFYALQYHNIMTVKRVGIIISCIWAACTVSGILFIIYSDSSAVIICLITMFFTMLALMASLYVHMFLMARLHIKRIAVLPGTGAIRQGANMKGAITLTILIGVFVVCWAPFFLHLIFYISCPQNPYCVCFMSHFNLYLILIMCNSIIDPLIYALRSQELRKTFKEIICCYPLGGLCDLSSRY
Sequence of UniProt P33032 (P33032 whole entry): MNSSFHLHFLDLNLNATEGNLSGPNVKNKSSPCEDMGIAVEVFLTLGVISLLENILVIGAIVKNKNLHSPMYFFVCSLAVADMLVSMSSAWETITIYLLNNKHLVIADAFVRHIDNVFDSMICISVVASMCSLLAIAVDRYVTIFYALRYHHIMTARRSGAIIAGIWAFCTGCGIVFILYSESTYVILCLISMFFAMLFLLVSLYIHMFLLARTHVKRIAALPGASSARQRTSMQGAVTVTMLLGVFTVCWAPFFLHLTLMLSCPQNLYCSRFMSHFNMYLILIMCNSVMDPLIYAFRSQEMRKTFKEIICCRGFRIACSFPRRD

## CCCC[C@H](NC(=O)CN1CCC(NC(=O)CN2CCN(CC(=O)O)CCN(CC(=O)O)CCN(CC(=O)O)CC2)CC1)C(=O)N[C@H]1CC(=O)NCCCC[C@@H](C(N)=O)N(C)C(=O)[C@H](Cc2c[nH]c3ccccc23)N(C)C(=O)[C@H](CCCNC(=N)N)N(C)C(=O)[C@@H](Cc2ccccc2)NC(=O)[C@H](Cc2cnc[nH]2)N(C)C1=O [[^68Ga]Ga-CCZ01099, metal not drawn]
[1]
  percentage of intact peptide: ≥ 98%
[2]
  radioactivity internalized: 48%
[3]; B16F10 tumor
  tissue uptake at 1 h: 6.33 ± 1.48 %ID/g
[3]; adrenal glands
  tissue uptake at 1 h: 0.79 ± 0.72 %ID/g
[3]; blood
  tissue uptake at 1 h: 0.65 ± 0.12 %ID/g
[3]; bone
  tissue uptake at 1 h: 0.33 ± 0.18 %ID/g
[3]; heart
  tissue uptake at 1 h: 0.24 ± 0.06 %ID/g
[3]; intestine, 0.5 mg
  tissue uptake at 1 h: 0.17 ± 0.05 %ID/g
[3]; intestine
  tissue uptake at 1 h: 0.34 ± 0.07 %ID/g
[3]; kidneys
  tissue uptake at 1 h: 5.59 ± 0.88 %ID/g
[3]; liver
  tissue uptake at 1 h: 0.53 ± 0.07 %ID/g
[3]; lungs
  tissue uptake at 1 h: 0.69 ± 0.11 %ID/g
[3]; muscle
  tissue uptake at 1 h: 0.16 ± 0.05 %ID/g
[3]; stomach
  tissue uptake at 1 h: 0.22 ± 0.11 %ID/g
[3]; thyroid
  tissue uptake at 1 h: 0.3 ± 0.08 %ID/g
[3]; tumor and blood
  tissue to tissue ratio at 1 h: 9.94 ± 2.93
[3]; tumor and bone
  tissue to tissue ratio at 1 h: 23.3 ± 12.1
  tissue to tissue ratio at 2 h: 52.7 ± 13.4
[3]; tumor and kidneys
  tissue to tissue ratio at 1 h: 1.13 ± 0.22
[3]; tumor and liver
  tissue to tissue ratio at 1 h: 11.9 ± 2.26
  tissue to tissue ratio at 2 h: 11.8 ± 2.72
[3]; tumor and muscle
  tissue to tissue ratio at 1 h: 40.6 ± 11.9
[3]; male, seminal glands
  tissue uptake at 2 h: 0.04 ± 0.01 %ID/g
[3]; male, testes
  tissue uptake at 1 h: 0.2 ± 0.06 %ID/g
  tissue uptake at 2 h: 0.07 ± 0.01 %ID/g
[4]; 1 h p.i. blocked (n = 5), co-injection of 0.5 mg BMS 470539
  tumor/blood uptake ratio: 2.24 ± 0.40
[4]; 1 h p.i. unblocked (n = 5)
  tumor/blood uptake ratio: 9.94
  tumor/bone uptake ratio: 23.3
  tumor/muscle uptake ratio: 40.6
[4]; 1 h p.i., blocking with BMS 470539, p < 0.001
  reduction of tumor uptake by blocking: 91%
[4]; 2 h p.i. unblocked (n = 4)
  tumor/blood uptake ratio: 27.7
  tumor/bone uptake ratio: 52.7
  tumor/muscle uptake ratio: 125

## Ac-Nle^4-Cyclo[Asp^5-His^6-D-Phe^7-Arg^8-Trp^9-Lys^10]αMSH4-10-NH2 [MTII]
[5]
  Ki: 0.69 nM
[6]
  Ki: 34.1 nM
[7]
  Ki: 46.1 nM

## Alpha-melanocyte-stimulating hormone [αMSH]
[8]
  Ki: 900 nM

## αMSH (from UniProt P01189)
[9]
  Ki: 7160 nM
[10]
  Ki: 31.5 nM
[11]
  Ki: 900 nM
[12]
  Ki: 0.23 nM
